This note sets out measurements from ChEMBL document CHEMBL5661964, “Selective in vivo and in vitro effects of a small molecule inhibitor of cyclin-dependent kinase 4” (J Natl Cancer Inst, 2001).

Calls of active or inactive are those of the source. The rule behind the calls is not given here. Bounds are passed on as bounds.

The nature of assay [1]: Inhibition of GST-tagged human v-abl expressed in baculovirus infected Sf9 cells using tyrosine-containing peptide substrate in presence of ATP.
The test system of assay [2] is U2OS. In words: Induction of cell cycle arrest in human U2OS cells expressing pRb assessed as percentage of cells at G0/G1 phase at 5 uM after 24 hrs by flow cytometry analysis (reference value: 49.8%). The class given is functional.
The test system of assay [3] is U2OS. In words: Induction of cell cycle arrest in human U2OS cells assessed as percentage of cells at G2/M phase, cells were released from mimosine block prior to compound addition at 10 uM after 38 hrs by flow cytometry analysis (reference value: 32.3%). The class given is functional. (In general: A flow cytometer gives signals particle by particle.)
Assay [4] deals with U2OS. Description: Induction of cell cycle arrest in human U2OS cells assessed as percentage of cells at G2/M phase, cells were released from mimosine block prior to compound addition at 5 uM after 38 hrs by flow cytometry analysis (reference value: 32.3%). Format: functional.
The subject of assay [5] is HCT-116. In words: Antitumor activity against human HCT-116 cells xenografted in nude mouse assessed as decrease tumor volume at 30 mg/kg, ip administered every 12 hrs measured after 29 days. The class given is functional, organism-based. The settings on record: time 29.0 day. The method in brief: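 Female BALB/c nu/nu mice (19–21 g), 8 per group, injected s.c. with 0.1 mL HCT116 suspension (1 × 10^7 viable cells/mL in Hanks' buffer). Treatment started at about 100 mm3 (day 20). Dosing i.p. in 5% DMSO/0.05% Tween 80/95% saline at 10 mL/kg for 29 days; vehicle controls. Caliper volumes taken blinded every 2–4 days as length × width² × π/6. Dunnett ANOVA; growth rate compared as log-volume slopes.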
A general note: In xenograft studies the graft and the host belong to different species.

For assay [6], the system named is U2OS. In words: Induction of apoptosis in human U2OS cells assessed as number of apoptotic cells at 10 uM after 48 hrs by TUNEL staining based fluorescence analysis (reference value: 0.61%). The class given is functional.
The subject of assay [7] is U2OS. In words: Induction of cell cycle arrest in human U2OS cells assessed as percentage of cells at S phase, cells were released from quinidine block prior to compound addition at 10 uM after 24 hrs by flow cytometry analysis (reference value: 21.39%). The class given is functional.
The next assay relates to MRC5. In words: Induction of cell cycle arrest in human MRC5 cells assessed as number of cells at G2/M phase at 5 uM after 24 hrs in presence of 10% serum by flow cytometry analysis (reference value: 14.9%). The class given is functional.
Assay [8] has as its system U2OS. Description: Induction of cell cycle arrest in human U2OS cells expressing pRb negative assessed as percentage of cells at G0/G1 phase at 10 uM after 24 hrs by flow cytometry analysis (reference value: 42.5%). Format: functional.
In assay [9] the test system is HCT-116. Description: Induction of cell cycle arrest in human HCT-116 cells assessed as number of cells at G2/M phase at 10 uM after 24 hrs in presence of 10% serum by flow cytometry analysis (reference value: 13.1%). Format: functional. The method in brief:
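HCT116 cells in McCoy's 5A were serum-starved 72 h in 0.1% serum, then released for 24 h into 10% serum with or without compound. They were fixed in 70% ethanol, RNase-treated (3 mg/mL, 30 min, 37 °C) and stained with 50 μg/mL propidium iodide. Flow cytometry on FL-2 area with doublet gating gave the percentages in sub-G1, G0/G1, S and G2/M.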

Turning to `CCNc1cc(N[C@H]2CC[C@H](O)CC2)nc(Nc2ccc3c(ccn3Cc3ccccc3)c2)n1`, in assay [1], the half-maximal inhibitory concentration (IC50) is over 10 µM. Also, the Activity in the assay with U2OS [2] was 79.5%; in the assay with U2OS [3], 13.9%; in the assay with U2OS [4], 31.4%; in the assay on U2OS [6], 83.44%; in the assay with U2OS [7], 7.6%; in the assay on MRC5 it was 4.4%. For the same compound, the Activity with U2OS [8] turned out to be 42.8%; with HCT-116 [9], 13%. The result with HCT-116 [5] was Active.

By IC50 is commonly meant the concentration that inhibits the measured activity by half.
